UHRF1 MBD2 ctr = UHRF1 methylated DNA binding inhibitors, primary screen, counter-screen for MBD2 inhibitor project, biochemical, TR-FRET, human UHRF1, single concentration. actives 0.75% (n = 370,000). E3 ubiquitin-protein ligase UHRF1 (Homo sapiens), Q96T88. UHRF1 binding to methylated oligo. inhibition, % at 4.4 µM;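 also: UHRF1 SRA domain binding a hemimethylated CpG hairpin DNA probe; 0% = median of test compound wells and 100% = reference inhibitor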
CSN deneddyl inh = inhibitors of CSN-mediated cullin deneddylation, primary screen, biochemical, fluorescence polarization, uHTS | COP9 signalosome complex subunit 5 (Homo sapiens), Q92905 | Purified CSN, SCF-Nedd8-OG deneddylation | inhibition, % at 12.5 µM | actives 0.38% (n = 360,000);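 active = pattern-corrected inhibition above about 35%, with an unprinted fluorescence ratio check between 0.5 and 1.5, limit read from the data, passing the limit was not always enough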;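 also: 0% = enzyme with substrate and 100% = substrate without enzyme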
Target sequence (Q92905 whole entry, looked up, one chain of several): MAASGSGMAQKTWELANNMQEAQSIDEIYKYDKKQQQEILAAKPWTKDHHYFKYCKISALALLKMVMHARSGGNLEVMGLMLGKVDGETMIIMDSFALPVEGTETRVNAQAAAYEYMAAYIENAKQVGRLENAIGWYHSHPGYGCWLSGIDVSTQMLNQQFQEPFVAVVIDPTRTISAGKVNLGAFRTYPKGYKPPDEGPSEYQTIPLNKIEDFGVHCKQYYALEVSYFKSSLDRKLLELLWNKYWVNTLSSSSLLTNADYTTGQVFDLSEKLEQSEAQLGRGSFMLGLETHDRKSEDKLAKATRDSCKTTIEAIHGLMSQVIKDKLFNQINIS
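Assay system: purified human Csn5 enzyme expressed in HEK293T cells; measure: % inhibition; also added: SCFSkp2-Nedd8OG substrate at 10 nM final; technique: fluorescence polarization; times: reaction 90 min, room temperature; medium: Tris buffer pH 7.5, NaCl, DTT, Tween-20, trehalose, ovalbumin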
rCAG RNA binder = binders of r(CAG) RNA repeats, primary screen, biochemical, fluorescence; r(CAG) RNA repeat, TO-PRO-1 dye displacement fluorescence; inhibition, % at 3 µM; actives 1.3% (n = 370,000); AID 651821, 2012;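 active = inhibition above the plate cutoff, the mean of all test compounds on that plate plus 3 SD, cut at about 35% in these data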;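 also: 0% = DMSO alone and 100% = 100 µM mitoxantrone as full dye displacement; higher means more dye released from RNA so lower well fluorescence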
LEDGF integ inh = blockers of LEDGF/p75-dependent integrase strand transfer – biochemical, TR-FRET, high throughput, primary screen | HIV-1 integrase (with human LEDGF/p75) | TR-FRET IN-LEDGF/p75 DNA integration, Eu/Cy5 | inhibition, % at 3.7 µM | actives 0.64% (n = 370,000) | AID 743269, 2014;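 active = inhibition above the screen-wide mean plus 3 SD, cut at about 13% in these data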;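 also: signal is the Cy5 over europium emission ratio at 671 and 618 nm; 0% = plate median of compound wells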
ATG4B inhibitor = ATG4B protease inhibitors, primary screen, biochemical, fluorescence, uHTS; Cysteine protease ATG4B (Homo sapiens), Q9Y4P1; ATG4B cleavage of LC3-PLA2, NBD-HPC fluorescence, 1 h; inhibition, % at 8.33 µM; actives 0.51% (n = 340,000); in the data active = inhibition above about 40%
MBD2 DNA inh = inhibitors of MBD2 binding to methylated DNA, primary screen, biochemical, TR-FRET, DNA-binding domain, human. Methyl-CpG-binding domain protein 2 (Homo sapiens), Q9UBB5. MBD2 binding to methylated oligonucleotide. inhibition, % at 4.4 µM. actives 0.31% (n = 370,000). AID 686964, 2013; in the data active = inhibition above about 13%
UHRF1 DNA bind = UHRF1 methylated DNA binding inhibitors, counter-screen for MBD2 inhibitor project, biochemical, TR-FRET, human UHRF1; shares compounds with MBD2 DNA inh; inhibition, % at 4.4 µM; UHRF1 binding to methylated oligonucleotide; actives 25% (n = 1,000);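 also: UHRF1 SRA domain binding a labeled hemimethylated CpG hairpin DNA; 0% = vehicle only and 100% = reference inhibitor with vehicle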
MBD2 DBD conf = inhibitors of MBD2 binding to methylated DNA, confirmation, biochemical, TR-FRET, DNA-binding domain, human. TR-FRET MBD2-DBD binding to methylated oligonucleotide. inhibition, % at 4.4 µM. shares compounds with MBD2 DNA inh. actives 26% (n = 1,000). AID 720531, 2013; in the data active = inhibition above about 14%
* = called active by the depositor; / = no result given. Compounds with a hit are over-represented: about 3.1% of the library has one in this group of screens. Rule as the data show it, unless noted: active = inhibition above about 21%; inactive = the rest.

SMILES	UHRF1 MBD2 ctr	CSN deneddyl inh	rCAG RNA binder	LEDGF integ inh	ATG4B inhibitor	MBD2 DNA inh	UHRF1 DNA bind	MBD2 DBD conf
O=C(CCCN1C(=O)/C(=C/c2ccccc2Cl)SC1=S)NNC(=O)c1cccnc1	-3.0	4.8	6.3	2.0	7.8	4.2	/	/
Cc1cc(C)cc(NC(=O)OC2CC3CC2[C@H]2CCCCN2[C@H]3C)c1 (stereo partly specified)	1.3	/	3.6	5.0	/	2.4	/	/
CC(C)(C)n1nnnc1C(c1ccc(C(F)(F)F)cc1)N(Cc1ccc(F)cc1)Cc1ccco1 (stereo unspecified)	4.4	-2.5	-1.7	-0.3	0.6	17.5*	8.8	0.6
COCCCn1cc(CN2CC(N3CCN(C)CC3)CS2(=O)=O)nn1 (stereo unspecified)	19.6	-0.3	1.1	-1.8	/	13.5*	12.3	6.0
COC(=O)[C@]12C[C@H](CC(=O)N3CCN(C(=O)C4CC4)CC3)C(=O)N(CCc3ccc(OC)c(OC)c3)C1=C[C@H](COCc1ccccc1)O[C@@H]2C	0.3	/	-0.2	2.4	/	-4.2	/	/
CC(C(=O)Nc1cccnc1)C1Sc2ccccc2NC1=O (stereo unspecified)	-0.9	-2.3	-1.5	-1.5	15.0	77.6*	3.4	0.1
COc1ccc(C(=O)N(CC(=O)NC(C)(C)C)c2ccc3c(c2)OCCO3)cc1OC	20.1	0.1	-4.0	1.8	0.1	16.4*	7.4	4.3
COc1ccc(CN(CCN2CCOCC2)C(=O)c2cc(F)ccc2F)cc1OC	-0.6	/	-0.3	6.0	/	-0.5	/	/
Cc1cc(C)c(NC(=O)C2CCCN(S(=O)(=O)c3c(C)noc3/C=C/N(C)C)C2)c(C)c1 (stereo unspecified)	0.4	-0.6	22.4	-1.8	-4.5	7.1	/	/
CCCCNS(=O)(=O)/C=C/c1cc(C)ccc1CNC(=O)OC(C)(C)C	-3.2	/	-2.5	2.4	/	4.9	/	/
CC(=O)Nc1ccc(S(=O)(=O)NC(CC(=O)O)c2ccc(OC(C)C)cc2)cc1 (stereo unspecified)	23.2*	-1.9	5.1	-2.7	-12.8	16.6*	11.5	4.7
Cc1noc(C)c1Cn1nc(C(=O)O)c2ccccc2c1=O	0.5	-4.8	-3.6	6.9	0.5	31.8*	2.7	1.2
COc1ccc2cc([C@H](C)C(=O)OCc3cn(CC(=O)c4ccc(O)cc4)nn3)ccc2c1	18.4	-2.3	16.5	10.2	/	15.1*	13.1	10.9
COc1ccc(-c2noc(C3CCCN(C(=O)Nc4ccc(C)c(F)c4)C3)n2)cc1 (stereo unspecified)	1.1	/	5.2	-4.5	/	0.1	/	/
COc1cccc(N(C)C(=O)[C@@H](C2CC2)[C@@H](O)c2ccc3ccccc3c2)c1	0.9	/	-1.0	0.6	/	-8.3	/	/
COc1ccc(C=O)c(OCc2cn(CC(=O)c3ccc(O)cc3)nn2)c1	23.5*	-0.6	2.9	3.1	-4.3	13.8*	12.2	8.0
COC(=O)C1=C(C)N(Cc2cccc(C(F)(F)F)c2)C(=NCC2CC2)NC1c1cccc(F)c1 (stereo unspecified)	-1.6	/	6.9	-0.6	/	-5.6	/	/
CC(=O)c1ccccc1NC(=O)COC(=O)C1CCCN1S(=O)(=O)c1ccccc1F (stereo unspecified)	0.5	-8.7	0.3	5.3	0.6	15.4*	8.2	2.6
O=C(CSc1nc2ccccc2o1)NC(=O)NCc1ccco1	0.6	6.8	0.5	0.6	-2.7	2.4	/	/
CCc1ccccc1Nc1nc(N)nc(COC(=O)c2c(C)noc2C)n1	23.3*	3.9	-4.0	11.9	5.5	13.6*	4.0	4.7
C=CCn1c(C)cc(C(=O)CSc2nc3ccccc3[nH]2)c1C	-3.3	7.8	6.3	-1.8	-17.9	19.5*	8.6	2.1
CCOC(=O)[C@]12CCCC=C1N(CCCOC)C(=O)[C@@H]2CC(=O)N1CCC(c2ccccc2)CC1	0.2	/	3.1	-2.5	/	-0.5	/	/
CCCC1CCC2(CCCN2CCOC(=S)Nc2ccccc2)CC1 (stereo unspecified)	4.9	/	/	0.7	/	-3.3	/	/
C=CCN1C(=O)[C@H](CC(=O)NCC23CC4CC(CC(C4)C2)C3)[C@@]2(C(=O)OC)CCCCC=C12	-0.9	/	2.8	-1.2	/	-2.5	/	/
CC(=O)c1cc(NC(=O)c2cccc(C(F)(F)F)c2)c(=O)oc1/C=C/N(C)C	1.8	50.1	0.1	2.8	-10.9	-5.0	/	/
SMILES	UHRF1 MBD2 ctr	CSN deneddyl inh	rCAG RNA binder	LEDGF integ inh	ATG4B inhibitor	MBD2 DNA inh	UHRF1 DNA bind	MBD2 DBD conf
CC(C)CCNC(=O)[C@H]1COC(O)([C@H](Cc2ccccc2)NC(=O)[C@@H](NC(=O)OCc2ccccc2)C(C)C)CN1C (stereo partly specified)	0.1	/	/	-3.9	/	-0.1	/	/
O=C(Cn1cc(COc2ccc3ccc(=O)oc3c2)nn1)c1ccc(O)cc1	8.5	-2.4	12.2	6.6	/	-6.0	/	/
O=C(C1=C(O)C(=O)N(CCN2CCOCC2)C1c1ccc(Cl)cc1)c1cc2ccccc2o1 (stereo unspecified)	-2.4	1.2	17.4	0.6	-9.8	15.8*	5.7	-1.5
CCOc1ccc(C(=O)N2CCN(CC(=O)N3CCCC3)CC2)cc1OCC	21.7*	-2.1	2.2	-1.4	-4.2	16.0*	5.2	1.3
Cc1ccc(C)c(S(=O)(=O)N2CCCOC2CNC(=O)C(=O)NCCc2ccco2)c1 (stereo unspecified)	0.5	-0.1	-3.4	-2.1	3.3	14.5*	2.4	4.5
COc1ccc(-n2c(SCC(=O)N3CCCC3)nnc2-c2ccncc2)cc1	-0.5	/	2.6	-1.9	/	5.3	/	/
O=C(CNC(=O)c1ccccc1)OCN1C(=O)c2ccccc2C1=O	2.4	-7.5	-1.3	-0.5	5.0	14.5*	7.6	4.4
CCCCc1c(-c2ccccc2OC)ncn1C(C)c1ccc(Cl)cc1 (stereo unspecified)	-2.1	/	0.3	1.1	/	-3.9	/	/
Oc1ccc(N2CCN(Cc3c(-c4ccccc4)nc4ccccn34)CC2)cc1	0.2	2.8	6.3	-1.2	5.0	80.5*	9.5	1.7
COCCn1cnnc1SCC(=O)Nc1sc2c(c1C#N)CCC2	-2.1	8.6	7.8	5.7	-7.0	1.2	/	/

Screens: PubChem, several laboratories
